Assay results as given in ChEMBL document CHEMBL1137845, “Discovery of N-propylurea 3-benzylpiperidines as selective CC chemokine receptor-3 (CCR3) antagonists” (Bioorg Med Chem Lett, 2004).
Each block holds one molecule with its values, some of them ahead of it.

Legend:
[1] = biological target: T1, C-C chemokine receptor type 3 (Homo sapiens, UniProt P51677); assay: Inhibitory concentration against C-C chemokine receptor type 3 using human [125I]eotaxin.
T1 sequence (P51677 whole entry): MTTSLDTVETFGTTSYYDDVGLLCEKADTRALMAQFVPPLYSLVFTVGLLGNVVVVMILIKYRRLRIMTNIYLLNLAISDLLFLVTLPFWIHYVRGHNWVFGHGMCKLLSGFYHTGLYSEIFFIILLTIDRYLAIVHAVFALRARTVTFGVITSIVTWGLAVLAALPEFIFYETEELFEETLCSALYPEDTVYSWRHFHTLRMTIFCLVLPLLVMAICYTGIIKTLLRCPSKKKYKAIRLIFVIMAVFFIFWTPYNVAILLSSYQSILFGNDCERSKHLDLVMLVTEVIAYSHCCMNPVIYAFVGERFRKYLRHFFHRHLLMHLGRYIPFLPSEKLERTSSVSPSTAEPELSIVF
Summary of the method: (§1)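 Displacement of 150 pM 125I-labeled human eotaxin from CHO cells (5×10^5 per well), compound 0.0001–1 μM, in RPMI 1640 with 0.5% BSA, 10 mM HEPES, 5 mM MgCl2; filter plates pretreated with 5 μg/mL protamine in PBS pH 7.2. 30 min at room temperature, vacuum filtration, three washes with binding buffer plus 0.5 M NaCl, bound label by liquid scintillation counting.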

[2] = biological target: 5-hydroxytryptamine receptor 2A (Homo sapiens, UniProt P28223); assay: Inhibition of binding to serotonin 5-hydroxytryptamine 2A receptor
Sequence of 5-hydroxytryptamine receptor 2A (P28223 whole entry): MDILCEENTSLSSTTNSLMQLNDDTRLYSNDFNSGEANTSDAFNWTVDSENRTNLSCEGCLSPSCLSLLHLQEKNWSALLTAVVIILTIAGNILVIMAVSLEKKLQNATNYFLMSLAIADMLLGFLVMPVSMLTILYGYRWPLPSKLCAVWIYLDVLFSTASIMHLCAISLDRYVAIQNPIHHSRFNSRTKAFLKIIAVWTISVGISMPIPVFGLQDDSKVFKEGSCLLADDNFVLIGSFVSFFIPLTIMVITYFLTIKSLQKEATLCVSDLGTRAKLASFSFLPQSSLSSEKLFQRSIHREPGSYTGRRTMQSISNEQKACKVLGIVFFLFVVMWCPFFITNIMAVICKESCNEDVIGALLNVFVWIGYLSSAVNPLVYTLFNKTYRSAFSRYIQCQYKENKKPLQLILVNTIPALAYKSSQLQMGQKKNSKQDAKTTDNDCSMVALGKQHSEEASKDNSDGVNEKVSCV

[3] = Effective concentration determined in calcium mobilization assay; format: functional
Summary of the method: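 Calcium flux in 2×10^5 eosinophils preloaded with Fluo-3AM, stimulated with 10 nM eotaxin, compound 0.0001–1 μM, in RPMI 1640 with 0.1% BSA, 20 mM HEPES and 2.5 mM probenecid; fluorescence read on a fluorescent imaging plate reader.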

[4] = Effect on chemotaxis of eosinophils was determined; format: functional
[5] = biological target: T2, C-C chemokine receptor type 3 (Homo sapiens) (UniProt P51677); assay: Inhibitory concentration of compound against C-C chemokine receptor type 3 was determined using human [125I]eotaxin; conditions: concentration not given here; summary of the method: as §1
T2 sequence (whole entry): T1 sequence (P51677 whole entry)

[6] = biological target: CC chemokine receptor 3 (Homo sapiens); assay: Binding affinity against CC chemokine receptor 3 was determined using human [125I]-eotaxin

- IC50 [1]: 3.6 nM
- EC50 [3]: 45 nM
SMILES: O=C(NCCCN1CCC[C@@H](Cc2ccc(F)cc2)C1)Nc1cccc(-c2nnco2)c1

- IC50 [1]: 7.1 nM
SMILES: O=C(NCCCN1CCC[C@@H](Cc2ccc(F)cc2)C1)Nc1cccc(-n2ccnc2)c1

- IC50 [1]: 0.9 nM
SMILES: Cn1nnnc1-c1cc(CO)cc(NC(=O)NCCCN2CCC[C@@H](Cc3ccc(F)cc3)C2)c1

- IC50 [1]: 2.5 nM
- EC50 [4]: 25 nM
- EC50 [3]: 2.4 nM
- Ki [2]: 1350 nM
SMILES: CC(=O)c1cccc(NC(=O)NCCCN2CCC[C@@H](Cc3ccc(F)cc3)C2)c1

- IC50 [1]: 243 nM
SMILES: N#Cc1cccc(NC(=O)NCCCN2CCCC(Cc3cccc(F)c3)C2)c1 (stereo unspecified)

- IC50 [1]: 0.7 nM
- EC50 [4]: < 1 nM
- EC50 [3]: 0.6 nM
SMILES: CNC(=O)c1cc(NC(=O)NCCCN2CCC[C@@H](Cc3ccc(F)cc3)C2)cc(-c2nnnn2C)c1

- IC50 [1]: 2.6 nM
SMILES: CC(=O)c1cc(NC(=O)NCCCN2CCC[C@@H](Cc3ccc(F)cc3)C2)cc(-c2nnnn2C)c1

- IC50 [1]: 31 nM
- Ki [2]: 178 nM
SMILES: N#Cc1cccc(NC(=O)NCCCN2CCC(Cc3ccc(F)cc3)C2)c1 (stereo unspecified)

- IC50 [1]: 3.1 nM
SMILES: CC(C)n1nnnc1-c1cccc(NC(=O)NCCCN2CCC[C@@H](Cc3ccc(F)cc3)C2)c1

- IC50 [1]: 1.2 nM
SMILES: Cn1nnnc1-c1cc(NC(=O)NCCCN2CCC[C@@H](Cc3ccc(F)cc3)C2)cc(C(F)(F)F)c1

- IC50 [1]: 55 nM
- Ki [2]: 913 nM
SMILES: COc1cccc(NC(=O)NCCCN2CCCC(Cc3ccccc3)C2)c1 (stereo unspecified)

- IC50 [1]: 1.2 nM
- EC50 [4]: 3 nM
SMILES: CC(=O)c1cc(NC(=O)NCCCN2CCC[C@@H](Cc3ccc(F)cc3)C2)cc(C(C)=O)c1

- IC50 [1]: 29 nM
- Ki [2]: 2310 nM
SMILES: N#Cc1cccc(NC(=O)NCCCN2CCCC(Cc3ccc(F)cc3)C2)c1 (stereo unspecified)

- IC50 [1]: 2.4 nM
SMILES: Cn1nnnc1-c1cc(NC(=O)NCCCN2CCC[C@@H](Cc3ccc(F)cc3)C2)cc(-c2ccccc2)c1

- IC50 [1]: 7.9 nM
SMILES: O=C(NCCCN1CCC[C@@H](Cc2ccc(F)cc2)C1)Nc1cccc(-c2cnco2)c1

- IC50 [1]: 0.6 nM
- EC50 [4]: 3.2 nM
- EC50 [3]: 1.3 nM
SMILES: Cn1nnnc1-c1cccc(NC(=O)NCCCN2CCC[C@@H](Cc3ccc(F)cc3)C2)c1

- IC50 [1]: 1.2 nM
SMILES: CCn1nnnc1-c1cccc(NC(=O)NCCCN2CCC[C@@H](Cc3ccc(F)cc3)C2)c1

- IC50 [1]: 3.1 nM
- EC50 [4]: < 1 nM
- EC50 [3]: 3.4 nM
SMILES: Cn1nnnc1-c1cc(Br)cc(NC(=O)NCCCN2CCC[C@@H](Cc3ccc(F)cc3)C2)c1

- IC50 [1]: 1.5 nM
- EC50 [4]: 1 nM
- EC50 [3]: 0.9 nM
SMILES: Cc1cc(NC(=O)NCCCN2CCC[C@@H](Cc3ccc(F)cc3)C2)cc(-c2nnnn2C)c1

- IC50 [1]: 0.7 nM
- EC50 [4]: 0.4 nM
- EC50 [3]: 0.76 nM
SMILES: Cn1nnnc1-c1cc(NC(=O)NCCCN2CCC[C@@H](Cc3ccc(F)cc3)C2)cc(-c2nnnn2C)c1

- IC50 [1]: 39 nM
SMILES: CC(=O)c1cccc(NC(=O)NCCCN2CCC[C@H](Cc3ccc(F)cc3)C2)c1

The remaining lines, values behind:

SMILES: N#Cc1cccc(NC(=O)NCCCN2CCCC(Cc3ccccc3F)C2)c1 (stereo unspecified)
- IC50 [1]: 38 nM
- Ki [2]: 2240 nM

SMILES: COc1cccc(NC(=O)NCCCN2CCC(Cc3ccc(F)cc3)CC2)c1
- Ki [2]: 224 nM

SMILES: CC(=O)c1cccc(NC(=O)NCCCN2C[C@@H]3Cc4ccc(F)cc4C[C@H]3C2)c1
- IC50 [1]: 49 nM

SMILES: CC(=O)c1cccc(NC(=O)NCCCN2[C@@H]3CC[C@H]2C[C@@H](Cc2ccc(F)cc2)C3)c1 (stereo in doubt; 22)
- IC50 [1]: 47 nM

SMILES: N#Cc1cccc(NC(=O)NCCCN2CCCC(Cc3ccc(C(F)(F)F)cc3)C2)c1 (stereo unspecified)
- inhibition [5]: 11%

SMILES: N#Cc1cccc(NC(=O)NCCCN2CCOC(Cc3ccccc3)C2)c1 (stereo unspecified)
- inhibition [5]: 36%

SMILES: N#Cc1cccc(NC(=O)NCCCN2CCC(Cc3ccc(F)cc3)CC2)c1
- Ki [2]: 167 nM

SMILES: N#Cc1cccc(NC(=O)NCCCN2CCCC(CCc3ccccc3)C2)c1 (stereo unspecified)
- inhibition [5]: 66%

SMILES: COc1cccc(NC(=O)NCCCN2CCOC(Cc3ccccc3)C2)c1 (stereo unspecified)
- inhibition [5]: 14%

SMILES: COc1cccc(CC2CCCN(CCCNC(=O)Nc3cccc(C#N)c3)C2)c1 (stereo unspecified)
- inhibition [5]: 31%

SMILES: CC(=O)c1cccc(NC(=O)NCCCN2CC3(Cc4ccc(F)cc4)CCC2CC3)c1
- IC50 [1]: 39 nM

SMILES: N#Cc1cccc(NC(=O)NCCCN2CCCC(Cc3ccccc3)C2)c1 (stereo unspecified)
- IC50 [1]: 41 nM
- Ki [2]: 2940 nM

SMILES: CC(=O)c1cccc(NC(=O)NCCCN2CC3CCC2[C@H](Cc2ccc(F)cc2)C3)c1 (stereo partly specified)
- IC50 [1]: 802 nM

SMILES: CC(=O)c1cccc(NC(=O)NCCCN2[C@@H]3CC[C@H]2C[C@@H](Cc2ccc(F)cc2)C3)c1 (stereo in doubt; 21)
- IC50 [1]: 7.4 nM

SMILES: CC(=O)c1cccc(NC(=O)NCCCN2CCC(Cc3ccc(F)cc3)CC2)c1
- Ki [2]: 193 nM

SMILES: N#Cc1cccc(NC(=O)NCCCN2CCC(Cc3ccccc3)CC2)c1
- Ki [2]: 770 nM

SMILES: COc1cccc(NC(=O)NCCCN2CCCC(CCc3ccccc3)C2)c1 (stereo unspecified)
- inhibition [5]: 84%
- IC50 [6]: 787 nM

SMILES: CC(=O)c1cccc(NC(=O)NCCCN2CCN(C(C)=O)C(Cc3ccc(F)cc3)C2)c1 (stereo unspecified)
- inhibition [5]: 0%

SMILES: CC(=O)c1cccc(NC(=O)NCCCN2C[C@@H]3C[C@@H](c4ccc(F)cc4)[C@@H]3C2)c1
- inhibition [5]: 68%

SMILES: COc1cccc(NC(=O)NCCCN2CCC(Cc3ccccc3)CC2)c1
- Ki [2]: 613 nM

SMILES: CC(=O)c1cccc(NC(=O)NCCCN2CC3CCC2[C@@H](Cc2ccc(F)cc2)C3)c1 (stereo partly specified)
- IC50 [1]: 169 nM

SMILES: N#Cc1cccc(NC(=O)NCCCN2CCCC(Cc3ccc(F)cc3F)C2)c1 (stereo unspecified)
- IC50 [1]: 19 nM
- Ki [2]: 2350 nM

SMILES: CC(=O)c1cccc(NC(=O)NCCCN2C[C@H]3Cc4ccc(F)cc4C[C@H]3C2)c1
- IC50 [1]: 56 nM
